What all share (format): ADME
The nature of data set [1]: Compound was evaluated for the second order hydrolysis rate constant. An outline of the steps: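 Amides were reacted with NaOD in D2O under second-order conditions. Concentrations of amide and hydroxide were tracked over reaction time. k2 was taken from the gradient of a plot of the log of the lactam/hydroxide concentration ratio against time, using the second-order rate law with the starting amide and NaOD concentrations.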

A short description of data set [2]: Compound was evaluated for rate of hydrolysis expressed in hours at a pH of 12. The settings on record: pH 12. An outline of the steps: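 Deuterated phosphate buffer at pH 12 was made from 1 M K2DPO4 in D2O, with pH adjusted using 10 M KOD. Lactams were dissolved in it at 0.10 and 0.50 M. Hydrolysis was followed over time, and a rate constant per hour was derived.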

Data set [3] is described as follows: Compound was evaluated for rate of hydrolysis expressed in hours at a pH of 7.5. The note with it: pH 7.5. An outline of the steps: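 Pseudo-first-order hydrolysis was run in 0.33 M phosphate buffer at pH 7.5 in D2O, made by mixing Na2DPO4 and KD2PO4 solutions. The pH was checked potentiometrically. The rate constant was expressed per hour.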

Results on eight molecules are retold here after ChEMBL document CHEMBL1133515, “Hydrolytic stability versus ring size in lactams: implications for the development of lactam antibiotics and other serine protease inhibitors” (J Med Chem, 2000).

`CNC(C)=O` gave a k2 in data set [1] of 3.32e-06 M⁻¹ s⁻¹.
In data set [1], `O=C1CCCCN1` gave a k2 of 0.000121 M⁻¹ s⁻¹. The same molecule came in with a k in data set [2] of 0.000648 h⁻¹.
In data set [1], `O=C1CCCCCCN1` returned a k2 of 1.36e-07 M⁻¹ s⁻¹.
`O=C1CCCCCCCN1`: the k2 in data set [1] was 2.72e-07 M⁻¹ s⁻¹.
For `O=C1CCN1`, in data set [1], the k2 was 0.000237 M⁻¹ s⁻¹. Further, in data set [2], the k was determined as 0.00103 h⁻¹.
For the molecule `O=C1CCCN1` [2-PYRROLIDONE], the k2 in data set [1] came to 5.59 M⁻¹ s⁻¹.
On the same count and under the same terms, the same measure for `O=C1CCCCCN1` [CAPROLACTAM]: 3.21e-06 M⁻¹ s⁻¹.
With `CC1(C)S[C@@H]2[C@H](NC(=O)Cc3ccccc3)C(=O)N2[C@H]1C(=O)[O-].[K+]` [PENICILLIN G POTASSIUM], the k in data set [3] stood at 0.00337 h⁻¹; in data set [2], 2.3 h⁻¹.
